Experimental data as given in ChEMBL document CHEMBL4382192, “Discovery of a potent dual ALK and EGFR T790M inhibitor” (Eur J Med Chem, 2017).

Experiments:
[1] = Metabolic stability in dog liver microsomes assessed as parent compound remaining at 1 uM after 30 mins in presence of NADPH by LC/MS/MS analysis; type: ADME, Canis lupus familiaris, Microsome; conditions: read-out: Stability
Outline: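 Compound at 1 μM final with 0.5 mg/mL microsomal protein in 100 mM phosphate buffer pH 7.4 at 37 °C, started by adding an NADPH-regenerating system. Reactions were quenched with cold acetonitrile at 0 and 30 min and spun down. Supernatant was analysed by LC-MS/MS. The 0-min sample, quenched before NADPH addition, was set as 100%, and percent parent remaining came from peak areas.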

[2] = target: 5'-AMP-activated protein kinase catalytic subunit alpha-1 (Homo sapiens) (UniProt Q13131); assay: Binding affinity to wild-type human partial length AMPK alpha1 (M1 to E306 residues) expressed in bacterial expression system assessed as residual binding level at 1 uM by Kinomescan method relative to control
[3] = target: Cytoplasmic tyrosine-protein kinase BMX (Homo sapiens) (UniProt P51813); assay: Binding affinity to wild-type human full length BMX (M1 to H675 residues) expressed in bacterial expression system assessed as residual binding level at 1 uM by Kinomescan method relative to control
[4] = target: Calcium/calmodulin-dependent protein kinase kinase 1 (Homo sapiens) (UniProt Q8N5S9); assay: Binding affinity to wild-type human partial length CAMKK1 (R65 to E414 residues) expressed in bacterial expression system assessed as residual binding level at 1 uM by Kinomescan method relative to control
[5] = test system: Receptor-type tyrosine-protein kinase FLT3 (Homo sapiens), P36888 [UNDEFINED MUTATION]; assay: Binding affinity to human partial length FLT3 ITD/F691L double mutant expressed in bacterial expression system assessed as residual binding level at 1 uM by Kinomescan method relative to control
Outline: (§1)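 Kinome-wide selectivity panel run by the KINOMEscan method, with the test compound at a single concentration of 1 μM. Wild-type and mutant kinases were profiled in the same screen.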

[6] = target: Receptor-type tyrosine-protein kinase FLT3 (Homo sapiens) (UniProt P36888); assay: Binding affinity to wild-type human partial length autoinhibited FLT3 (H564 to Y969 residues) expressed in mammalian expression system assessed as residual binding level at 1 uM by Kinomescan method relative to control
[7] = target: Glycogen synthase kinase-3 alpha (Homo sapiens) (UniProt P49840); assay: Binding affinity to wild-type human full length GSK3A (M1 to S483 residues) expressed in bacterial expression system assessed as residual binding level at 1 uM by Kinomescan method relative to control
Outline: (§2)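 Single-point kinome-wide KINOMEscan binding panel, test compound at 1 μM, run by the provider's standard protocol.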

[8] = target: Serine/threonine-protein kinase LATS2 (Homo sapiens) (UniProt Q9NRM7); assay: Binding affinity to wild-type human partial length LATS2 (Q641 to V1088 residues) expressed in mammalian expression system assessed as residual binding level at 1 uM by Kinomescan method relative to control
[9] = target: MAP kinase-activated protein kinase 5 (Homo sapiens) (UniProt Q8IW41); assay: Binding affinity to wild-type human partial length MAPKAPK5 (M1 to D322 residues) expressed in mammalian expression system assessed as residual binding level at 1 uM by Kinomescan method relative to control
[10] = target: Myosin light chain kinase, smooth muscle (Homo sapiens) (UniProt Q15746); assay: Binding affinity to wild-type human full length MYLK (M854 to E1845 residues) expressed in mammalian expression system assessed as residual binding level at 1 uM by Kinomescan method relative to control; outline: as §2
[11] = target: Mitogen-activated protein kinase kinase kinase 14 (Homo sapiens) (UniProt Q99558); assay: Binding affinity to wild-type human partial length NIK (L318 to P947 residues) expressed in mammalian expression system assessed as residual binding level at 1 uM by Kinomescan method relative to control
[12] = target: Serine/threonine-protein kinase NIM1 (Homo sapiens) (UniProt Q8IY84); assay: Binding affinity to wild-type human partial length NIM1 (Q44 to N355 residues) expressed in mammalian expression system assessed as residual binding level at 1 uM by Kinomescan method relative to control
[13] = target: Phosphatidylinositol 4,5-bisphosphate 3-kinase catalytic subunit alpha isoform (Homo sapiens) (UniProt P42336); assay: Binding affinity to wild-type human partial length PIK3CA (R108 to N1068 residues) expressed in mammalian expression system assessed as residual binding level at 1 uM by Kinomescan method relative to control
[14] = test system: Mycobacterium tuberculosis; assay: Binding affinity to wild-type Mycobacterium tuberculosis partial length PKNB (M1 to G279 residues) expressed in mammalian expression system assessed as residual binding level at 1 uM by Kinomescan method relative to control; outline: as §1
[15] = target: Serine/threonine-protein kinase PLK2 (Homo sapiens) (UniProt Q9NYY3); assay: Binding affinity to wild-type human partial length PLK2 (H58 to F354 residues) expressed in mammalian expression system assessed as residual binding level at 1 uM by Kinomescan method relative to control
[16] = target: Receptor-interacting serine/threonine-protein kinase 4 (Homo sapiens) (UniProt P57078); assay: Binding affinity to wild-type human partial length RIPK4 (M1 to V303 residues) expressed in mammalian expression system assessed as residual binding level at 1 uM by Kinomescan method relative to control
[17] = target: Rho-associated protein kinase 1 (Homo sapiens) (UniProt Q13464); assay: Binding affinity to wild-type human partial length ROCK1 (M1 to R415 residues) expressed in mammalian expression system assessed as residual binding level at 1 uM by Kinomescan method relative to control
[18] = target: Ribosomal protein S6 kinase alpha-3 (Homo sapiens) (UniProt P51812); assay: Binding affinity to wild-type human partial length C-terminal RSK2 kinase domain 2 (V402 to S715 residues) expressed in mammalian expression system assessed as residual binding level at 1 uM by Kinomescan method relative to control
[19] = target: Ribosomal protein S6 kinase alpha-6 (Homo sapiens) (UniProt Q9UK32); assay: Binding affinity to wild-type human partial length C-terminal RSK4 kinase domain 2 (I401 to Y711 residues) expressed in bacterial expression system assessed as residual binding level at 1 uM by Kinomescan method relative to control
[20] = target: Serine/threonine-protein kinase SIK1 (Homo sapiens) (UniProt P57059); assay: Binding affinity to wild-type human partial length SIK (M1 to Y304 residues) expressed in bacterial expression system assessed as residual binding level at 1 uM by Kinomescan method relative to control
[21] = target: Angiopoietin-1 receptor (Homo sapiens) (UniProt Q02763); assay: Binding affinity to wild-type human partial length TIE2 (N804 to T1112 residues) expressed in bacterial expression system assessed as residual binding level at 1 uM by Kinomescan method relative to control
[22] = target: BDNF/NT-3 growth factors receptor (Homo sapiens) (UniProt Q16620); assay: Binding affinity to wild-type human partial length TRKB (Q547 to G838 residues) expressed in mammalian expression system assessed as residual binding level at 1 uM by Kinomescan method relative to control

Sequence of Angiopoietin-1 receptor (Homo sapiens) (Q02763 whole entry, the tested form may be a part): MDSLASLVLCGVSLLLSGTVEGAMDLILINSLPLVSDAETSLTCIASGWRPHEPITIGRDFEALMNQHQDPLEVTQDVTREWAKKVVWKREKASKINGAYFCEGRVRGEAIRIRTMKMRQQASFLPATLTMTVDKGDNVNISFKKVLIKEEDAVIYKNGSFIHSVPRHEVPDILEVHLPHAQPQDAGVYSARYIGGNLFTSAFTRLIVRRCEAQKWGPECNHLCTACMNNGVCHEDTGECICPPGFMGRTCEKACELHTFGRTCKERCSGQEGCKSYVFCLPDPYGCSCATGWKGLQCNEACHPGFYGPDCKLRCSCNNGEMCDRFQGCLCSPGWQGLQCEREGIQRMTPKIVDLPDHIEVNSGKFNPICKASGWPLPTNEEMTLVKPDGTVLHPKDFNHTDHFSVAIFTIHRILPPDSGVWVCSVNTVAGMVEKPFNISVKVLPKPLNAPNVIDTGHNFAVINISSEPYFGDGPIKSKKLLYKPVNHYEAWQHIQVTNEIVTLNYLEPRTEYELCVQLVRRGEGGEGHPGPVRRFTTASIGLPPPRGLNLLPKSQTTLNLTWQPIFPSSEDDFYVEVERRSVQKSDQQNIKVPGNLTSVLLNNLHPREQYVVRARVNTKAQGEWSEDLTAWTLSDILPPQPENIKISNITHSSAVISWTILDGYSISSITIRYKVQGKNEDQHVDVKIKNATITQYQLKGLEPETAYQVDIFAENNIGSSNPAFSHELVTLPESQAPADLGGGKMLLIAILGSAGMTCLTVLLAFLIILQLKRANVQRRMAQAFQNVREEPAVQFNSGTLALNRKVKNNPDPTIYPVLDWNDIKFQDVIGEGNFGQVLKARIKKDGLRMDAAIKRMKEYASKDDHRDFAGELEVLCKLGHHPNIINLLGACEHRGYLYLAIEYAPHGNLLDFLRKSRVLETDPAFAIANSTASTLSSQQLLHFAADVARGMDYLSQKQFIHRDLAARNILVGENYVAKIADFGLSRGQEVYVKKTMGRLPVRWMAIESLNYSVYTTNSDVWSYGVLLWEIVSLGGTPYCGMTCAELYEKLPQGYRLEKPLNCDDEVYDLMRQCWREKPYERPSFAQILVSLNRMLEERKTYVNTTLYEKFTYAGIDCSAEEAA
Sequence of Myosin light chain kinase, smooth muscle (Homo sapiens) (Q15746 whole entry, the tested form may be a part): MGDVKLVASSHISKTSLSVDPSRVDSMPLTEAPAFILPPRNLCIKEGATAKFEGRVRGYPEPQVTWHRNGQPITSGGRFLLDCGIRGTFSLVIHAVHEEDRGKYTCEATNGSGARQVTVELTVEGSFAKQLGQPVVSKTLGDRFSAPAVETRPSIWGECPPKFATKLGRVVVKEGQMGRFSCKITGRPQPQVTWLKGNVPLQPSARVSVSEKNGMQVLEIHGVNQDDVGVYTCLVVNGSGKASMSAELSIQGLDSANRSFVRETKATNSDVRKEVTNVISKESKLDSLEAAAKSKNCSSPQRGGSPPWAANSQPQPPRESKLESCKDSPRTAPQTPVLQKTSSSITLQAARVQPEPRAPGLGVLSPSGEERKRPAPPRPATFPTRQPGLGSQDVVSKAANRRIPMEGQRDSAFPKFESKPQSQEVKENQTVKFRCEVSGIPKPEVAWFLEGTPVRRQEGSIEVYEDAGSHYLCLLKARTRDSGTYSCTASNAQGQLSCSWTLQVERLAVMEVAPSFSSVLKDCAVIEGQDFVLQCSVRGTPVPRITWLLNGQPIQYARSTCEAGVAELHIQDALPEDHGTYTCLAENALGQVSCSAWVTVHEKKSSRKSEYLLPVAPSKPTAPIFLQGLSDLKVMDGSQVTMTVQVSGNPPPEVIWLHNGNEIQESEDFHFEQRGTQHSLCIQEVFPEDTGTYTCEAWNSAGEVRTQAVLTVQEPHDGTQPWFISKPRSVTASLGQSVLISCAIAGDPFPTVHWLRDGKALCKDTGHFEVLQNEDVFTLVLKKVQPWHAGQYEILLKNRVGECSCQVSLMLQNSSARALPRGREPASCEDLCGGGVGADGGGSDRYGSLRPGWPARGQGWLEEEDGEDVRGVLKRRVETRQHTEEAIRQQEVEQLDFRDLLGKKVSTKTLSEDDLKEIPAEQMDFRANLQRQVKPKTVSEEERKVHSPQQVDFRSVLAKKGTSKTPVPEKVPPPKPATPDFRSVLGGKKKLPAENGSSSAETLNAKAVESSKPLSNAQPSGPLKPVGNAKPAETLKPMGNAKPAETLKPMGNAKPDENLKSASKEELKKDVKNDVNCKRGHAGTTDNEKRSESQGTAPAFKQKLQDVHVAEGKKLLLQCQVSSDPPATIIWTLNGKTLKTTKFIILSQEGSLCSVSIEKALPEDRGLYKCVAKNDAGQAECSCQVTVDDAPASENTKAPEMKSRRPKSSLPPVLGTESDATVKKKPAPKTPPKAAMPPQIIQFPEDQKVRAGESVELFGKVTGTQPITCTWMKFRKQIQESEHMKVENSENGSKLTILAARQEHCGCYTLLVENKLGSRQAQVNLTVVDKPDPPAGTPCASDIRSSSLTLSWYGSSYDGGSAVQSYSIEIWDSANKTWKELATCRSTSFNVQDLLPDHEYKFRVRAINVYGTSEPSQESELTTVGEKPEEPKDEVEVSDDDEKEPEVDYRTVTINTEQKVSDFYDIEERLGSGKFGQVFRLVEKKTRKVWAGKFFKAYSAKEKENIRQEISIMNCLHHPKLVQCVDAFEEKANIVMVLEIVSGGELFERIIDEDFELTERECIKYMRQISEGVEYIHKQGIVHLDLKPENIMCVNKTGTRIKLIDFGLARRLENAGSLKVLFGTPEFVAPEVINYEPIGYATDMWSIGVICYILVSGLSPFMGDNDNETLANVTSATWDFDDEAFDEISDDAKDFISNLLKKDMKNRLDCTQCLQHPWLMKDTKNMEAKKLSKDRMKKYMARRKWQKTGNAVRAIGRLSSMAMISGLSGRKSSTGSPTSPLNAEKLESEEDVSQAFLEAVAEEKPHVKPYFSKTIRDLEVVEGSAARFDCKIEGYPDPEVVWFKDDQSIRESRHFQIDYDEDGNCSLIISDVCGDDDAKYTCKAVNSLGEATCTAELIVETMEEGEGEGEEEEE
Sequence of Glycogen synthase kinase-3 alpha (Homo sapiens) (P49840 2-483 limits assumed): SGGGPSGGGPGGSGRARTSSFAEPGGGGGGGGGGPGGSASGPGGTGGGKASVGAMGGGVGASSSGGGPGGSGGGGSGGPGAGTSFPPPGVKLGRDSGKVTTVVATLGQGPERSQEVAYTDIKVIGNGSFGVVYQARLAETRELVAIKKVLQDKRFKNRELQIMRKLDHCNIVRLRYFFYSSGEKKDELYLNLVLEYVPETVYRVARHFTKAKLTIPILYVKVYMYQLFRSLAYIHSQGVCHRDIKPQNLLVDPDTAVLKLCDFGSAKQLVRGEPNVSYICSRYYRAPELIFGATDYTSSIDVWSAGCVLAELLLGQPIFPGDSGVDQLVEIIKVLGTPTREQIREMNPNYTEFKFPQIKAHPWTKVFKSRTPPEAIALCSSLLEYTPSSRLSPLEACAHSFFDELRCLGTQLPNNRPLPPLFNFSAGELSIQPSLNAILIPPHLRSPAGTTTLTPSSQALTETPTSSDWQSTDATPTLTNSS
Sequence of Ribosomal protein S6 kinase alpha-6 (Homo sapiens) (Q9UK32 whole entry, the tested form may be a part): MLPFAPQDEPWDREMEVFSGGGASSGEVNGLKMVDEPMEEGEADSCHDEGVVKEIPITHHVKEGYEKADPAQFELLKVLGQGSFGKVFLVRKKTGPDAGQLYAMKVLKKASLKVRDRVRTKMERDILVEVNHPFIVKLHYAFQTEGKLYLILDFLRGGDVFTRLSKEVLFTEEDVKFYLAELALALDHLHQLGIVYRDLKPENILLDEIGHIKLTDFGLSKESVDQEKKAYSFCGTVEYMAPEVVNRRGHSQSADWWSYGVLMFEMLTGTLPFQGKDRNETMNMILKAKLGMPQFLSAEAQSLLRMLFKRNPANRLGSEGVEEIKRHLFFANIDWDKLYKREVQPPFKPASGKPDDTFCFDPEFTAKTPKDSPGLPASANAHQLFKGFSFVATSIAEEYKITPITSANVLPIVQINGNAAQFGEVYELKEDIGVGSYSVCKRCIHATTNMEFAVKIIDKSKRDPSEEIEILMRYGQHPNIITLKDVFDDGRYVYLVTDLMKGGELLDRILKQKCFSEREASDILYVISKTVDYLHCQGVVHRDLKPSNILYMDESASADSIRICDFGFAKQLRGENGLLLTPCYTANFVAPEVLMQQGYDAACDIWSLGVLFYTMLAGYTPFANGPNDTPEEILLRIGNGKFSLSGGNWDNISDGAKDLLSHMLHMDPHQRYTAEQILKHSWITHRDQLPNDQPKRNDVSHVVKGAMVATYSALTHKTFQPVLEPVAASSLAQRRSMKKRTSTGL
Sequence of Serine/threonine-protein kinase NIM1 (Homo sapiens) (Q8IY84 whole entry, the tested form may be a part, canonical isoform): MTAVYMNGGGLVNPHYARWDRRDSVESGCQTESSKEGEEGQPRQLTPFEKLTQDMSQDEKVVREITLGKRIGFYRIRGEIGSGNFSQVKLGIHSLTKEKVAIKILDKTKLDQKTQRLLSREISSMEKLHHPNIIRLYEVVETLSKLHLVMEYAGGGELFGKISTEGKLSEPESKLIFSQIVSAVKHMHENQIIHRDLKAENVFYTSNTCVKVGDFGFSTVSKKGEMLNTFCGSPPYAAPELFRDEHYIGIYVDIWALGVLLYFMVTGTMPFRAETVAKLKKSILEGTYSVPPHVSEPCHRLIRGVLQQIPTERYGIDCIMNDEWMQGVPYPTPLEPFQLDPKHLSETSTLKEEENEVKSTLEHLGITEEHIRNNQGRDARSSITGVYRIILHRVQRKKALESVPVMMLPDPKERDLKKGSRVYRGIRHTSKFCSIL

## C=CC(=O)Nc1cc(Nc2ncc(Cl)c(Nc3ccccc3S(=O)(=O)C(C)C)n2)c(OC)cc1N(C)CCN(C)C
[1]
  remaining at 0.5 h, 1 µM: 17%
[2]
  Activity: 16%
[3]
  Activity: 4.5%
[4]
  Activity: 2.8%
[5]
  Activity: 3.6%
[6]
  Activity: 85%
[7]
  Activity: 99%
[8]
  Activity: 74%
[9]
  Activity: 100%
[10]
  Activity: 1.3%
[11]
  Activity: 91%
[12]
  Activity: 100%
[13]
  Activity: 85%
[14]
  Activity: 50%
[15]
  Activity: 87%
[16]
  Activity: 72%
[17]
  Activity: 46%
[18]
  Activity: 75%
[19]
  Activity: 15%
[20]
  Activity: 67%
[21]
  Activity: 20%
[22]
  Activity: 30%
